Assay: Toxicity liver stage against HepG2, at 10uM
Type: cell-based
Set-up: test concentration 10 uM, cell line HepG2-A16-CD81EGFP
Details: human, HepG2-A16-CD81EGFP cells; read-out: INHIBITION
Method in brief: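 Uninfected HepG2-A16-CD81EGFP cells, 3 × 10^3 per well, 1536-well, plated on prespotted compound at 10 μM final, parasite-free screening media added to match infected plates; puromycin 10 μM positive, DMSO 0.5% negative; run in parallel with 48 h PbLuc assay at 37 °C, 5% CO2; viability by CellTiter-Glo luminescence, normalized to controls.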

Row | Compound | cytotoxicity at 10 µM
1 | CC(C)Oc1cccc(C(=O)C2CCCN(C(=O)c3ccccn3)C2)c1 (stereo not given) | -7.67%
2 | Cc1noc([C@@H]2C[C@H](NC(=O)Nc3ccccc3)CN2C)n1 | -1.89%
3 | COc1ccc(C)cc1-c1csc(N)c1C#N | -5.18%
4 | Cc1nn(C)cc1-c1cc(C(F)F)nc2sc(C(N)=O)c(N)c12 | 2.6%
5 | CCn1ncc(CN(C)C(=O)c2cc(C(F)(F)F)n(C)n2)c1C | 3.87%
6 | Clc1cccc(-n2cnnn2)c1N1CCOCC1 | 9.43%
7 | CC(C(=O)NCC(C)(C)c1ccc2c(c1)OCCO2)n1cncn1 (stereo not given) | 13.8%
8 | CC(=O)NCc1ccc(C(=O)N2CCCc3c(F)ccc(C)c32)o1 | -0.883%
9 | COCC(C)NC(=O)N(C)Cc1cc(C)on1 (stereo not given) | 6.27%
10 | c1csc(-c2cc(CN3CCN(c4cnccn4)CC3)no2)c1 | -0.523%
11 | COc1ccnc(N2CCN(C(=O)c3csnn3)CC2)n1 | -0.581%
12 | COCCOCC(=O)N1CCc2cc(Cl)cc(Cl)c2C1 | 1.4%
13 | N#Cc1ccc(F)c(CNC(=O)NC(CO)c2ccccc2)c1 (stereo not given) | 4.16%
14 | CCc1nnc(C2Cc3ccccc3CN2Cc2ncc(Cl)n2C)o1 (stereo not given) | 12.5%
15 | O=C(CN1CCCC1CC(=O)c1ccccc1)NCc1ccccn1 (stereo not given) | 1.39%
16 | Cc1cc(CN(C)Cc2ncc(-c3cccs3)o2)no1 | 11%
17 | COc1cc(F)ccc1N1CCN(Cc2nnc(C3CC3)o2)CC1 | 14.8%
18 | Cn1cc(C2CCCN2CCCn2c(=O)oc3ccccc32)cn1 (stereo not given) | 5.63%
19 | O=C(CN1CCCC1Cn1cccn1)NC1CCOCC1 (stereo not given) | -23.2%
20 | O=C(CCNC(=O)c1ccccc1N1CCOCC1)NC1CCCC1 | -17.8%
21 | COc1cccc(N2CCN(C(=O)C(O)CC(C)C)CC2=O)c1 (stereo not given) | -14.7%
22 | CC(=O)NC1CCN(c2cc(C3CCNCC3)nc(C)n2)C1 (stereo not given) | -1.92%
23 | Cc1nonc1C1CCCN1C(=O)c1cc2n(n1)CCCN(C(C)C)C2 (stereo not given) | -10%

Row | Compound | cytotoxicity at 10 µM
24 | CC[C@H]1CN(C(=O)c2cnc(N3CCN(C)CC3)nc2C)CC[C@@]1(C)O | -4.15%
25 | CCN1CC(C(=O)N2CC(Oc3ccccc3Cl)C2)CCC1=O (stereo not given) | -8.62%
26 | CCc1cc(C(=O)NCC2CCN(Cc3cccc(C)n3)C2)on1 (stereo not given) | 7.69%
27 | CC(=O)c1cc(CN2C[C@@H](CN3CCCC3)[C@@H](CO)C2)n(C)c1 | 4.92%
28 | O=C1OC2(CCNCC2)CN1CC(=O)N1CCCC1c1nccs1 (stereo not given) | -4.92%
29 | CN(C)C(=O)C1(Oc2ccc(Cl)cc2)CCNCC1 | 13.7%
30 | CC(C)N1CCC(C(=O)N(C)C(C)c2ccon2)CC1 (stereo not given) | 5.16%
31 | COCC[C@]1(O)CCN(C(=O)CCn2c(C)cccc2=O)C[C@H]1C | 3.28%
32 | COc1cccc(S(=O)(=O)NC(=O)COC2CCCCC2)c1 | -0.502%
33 | CCN(C(C)=O)c1nc(CN2CCCCC2Cn2cncn2)cs1 (stereo not given) | -5.4%
34 | CCn1cc(CN2CCCN(C(=O)CCc3nccs3)CC2)cn1 | -2.53%
35 | Cc1nn(C)c(C)c1C1CCCN1C(=O)c1ccc2nnc(C)n2c1 (stereo not given) | -12.2%
36 | CC(C)CC(C)N(C)C(=O)c1nc(S(C)(=O)=O)n2ccccc12 (stereo not given) | -9.24%
37 | CS(=O)(=O)c1cccc(C(=O)N2CCCC(n3cccn3)C2)c1 (stereo not given) | -8.77%
38 | Cc1ccc(CN2CCC3(CCN(c4cnn(C)c4)C3=O)C2)s1 (stereo not given) | -70%
39 | Cc1nnc(N2CCCC3(CN(Cc4ccc(C)s4)CCO3)C2)o1 (stereo not given) | -14.6%
40 | CCS(=O)(=O)N1CCC2(CN(c3ccsc3)C(=O)CN2C)C1 (stereo not given) | 7.31%
41 | COCCO[C@H]1CCN(C(=O)c2cccnc2)[C@H]1Cc1cnn(C)c1 | 4%
42 | Cc1occc1C(=O)N1CCC2(CCN(Cc3nccs3)C2)CC1 | -12.5%
43 | CCOCC1CN(Cc2csc(C)n2)Cc2nccn2C1 (stereo not given) | 5.98%
44 | Cn1nnc2c1C(COCc1ccccn1)CN(C(=O)c1ccsc1)C2 (stereo not given) | 13.6%
45 | O=C(c1cccnc1-c1ccoc1)N1C[C@@H]2CC[C@H]1C2 | 6.3%

— ChEMBL document CHEMBL4513216, “Probing the Open Global Health Chemical Diversity Library for Multistage-Active Starting Points for Next-Generation Antimalarials” (ACS Infect Dis, 2020)
